Experimental data taken from ChEMBL document CHEMBL4406856, “Structure based design, synthesis and in vitro antitumour activity of tiazofurin stereoisomers with nitrogen functions at the C-2' or C-3' positions” (Eur J Med Chem, 2019).
Active and inactive are the calls of the source. No cut-off for these calls is given here.

Experiments:
K562 [1] = experiment: Induction of apoptosis in human K562 cells incubated for 24 hrs by annexin V FITC and propidium iodide staining based flow cytometry relative to control; type: functional; set-up: concentration or dose not given beside the values
K562 [2] = experiment: Antiproliferative activity against human K562 cells assessed as reduction in cell growth incubated for 72 hrs by MTT assay; type: functional, cell-based; details: K562, 72 h
Summary of the method: (§1)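 Colorimetric MTT assay on human tumour lines K562 (chronic myeloid leukemia), HL-60 (promyelocytic leukemia), Jurkat (T cell leukemia), Raji (Burkitt's lymphoma), HT-29 (colorectal adenocarcinoma), HeLa (cervix adenocarcinoma) and normal lung fibroblast MRC-5; cells exposed to compounds for 72 h.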

HL-60 = experiment: Antiproliferative activity against human HL60 cells assessed as reduction in cell growth incubated for 72 hrs by MTT assay; type: functional, cell-based; details: HL-60, 72 h
Summary of the method: as §1, with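 “h. IC50 taken as concentration giving 50% growth inhibition versus untreated control.” for “h.”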

Jurkat [3] = experiment: Antiproliferative activity against human Jurkat cells assessed as reduction in cell growth incubated for 72 hrs by MTT assay; type: functional, cell-based
Summary of the method: as §1, with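 “h. IC50 taken as concentration giving 50% growth inhibition versus untreated control.” for “h.”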

Raji = experiment: Antiproliferative activity against human Raji cells assessed as reduction in cell growth incubated for 72 hrs by MTT assay; type: functional, cell-based; summary of the method: as §1
HT-29 [4] = experiment: Antiproliferative activity against human HT-29 cells assessed as reduction in cell growth incubated for 72 hrs by MTT assay; type: functional, cell-based; details: HT-29, 72 h
Summary of the method: as §1, with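 “h. IC50 taken as concentration giving 50% growth inhibition versus untreated control.” for “h.”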

HeLa [5] = experiment: Antiproliferative activity against human HeLa cells assessed as reduction in cell growth incubated for 72 hrs by MTT assay; type: functional, cell-based
Summary of the method: as §1, with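 “h. IC50 taken as concentration giving 50% growth inhibition versus untreated control.” for “h.”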

MRC5 = experiment: Cytotoxicity against human MRC5 cells assessed as reduction in cell viability incubated for 72 hrs by MTT assay; type: cell-based; details: MRC5, 72 h; summary of the method: as §1
K562 [6] = experiment: Potency index, ratio of tiazofurin IC50 to compound IC50 for cytotoxicity against human K562 cells incubated for 72 hrs by MTT assay; type: functional
Jurkat [7] = experiment: Potency index, ratio of tiazofurin IC50 to compound IC50 for cytotoxicity against human Jurkat cells incubated for 72 hrs by MTT assay; type: functional
HT-29 [8] = experiment: Potency index, ratio of tiazofurin IC50 to compound IC50 for cytotoxicity against human HT-29 cells incubated for 72 hrs by MTT assay; type: functional
HeLa [9] = experiment: Potency index, ratio of tiazofurin IC50 to compound IC50 for cytotoxicity against human HeLa cells incubated for 72 hrs by MTT assay; type: functional
K562 [10] = experiment: Potency index, ratio of doxorubicin IC50 to compound IC50 for cytotoxicity against human K562 cells incubated for 72 hrs by MTT assay; type: functional
Jurkat [11] = experiment: Potency index, ratio of doxorubicin IC50 to compound IC50 for cytotoxicity against human Jurkat cells incubated for 72 hrs by MTT assay; type: functional
HT-29 [12] = experiment: Potency index, ratio of doxorubicin IC50 to compound IC50 for cytotoxicity against human HT-29 cells incubated for 72 hrs by MTT assay; type: functional
HeLa [13] = experiment: Potency index, ratio of doxorubicin IC50 to compound IC50 for cytotoxicity against human HeLa cells incubated for 72 hrs by MTT assay; type: functional
K562 [14] = experiment: Cell cycle arrest in human K562 cells assessed as accumulation in G2/M phase incubated for 72 hrs by propidium iodide staining based flow cytometry (reference value: 15.45%); type: functional
Summary of the method: (§2)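 Exponentially growing K562 cells treated for 24 or 72 h, untreated cells as control; cells stained with propidium iodide and DNA content read by flow cytometry. Phase distribution (subG1, G0/G1, S, G2/M) taken from one-parameter histograms, subG1 scored as hypodiploid, apoptotic cells.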

K562 [15] = experiment: Cell cycle arrest in human K562 cells assessed as accumulation in S phase incubated for 72 hrs by propidium iodide staining based flow cytometry (reference value: 36.05%); type: functional; summary of the method: as §2
K562 [16] = experiment: Cell cycle arrest in human K562 cells assessed as accumulation in G0/G1 phase incubated for 72 hrs by propidium iodide staining based flow cytometry (reference value: 45.43%); type: functional; summary of the method: as §2
K562 [17] = experiment: Cell cycle arrest in human K562 cells assessed as accumulation in SubG1 phase incubated for 72 hrs by propidium iodide staining based flow cytometry (reference value: 3.07%); type: functional; summary of the method: as §2
K562 [18] = experiment: Induction of apoptosis in human K562 cells incubated for 72 hrs by annexin V FITC and propidium iodide staining based flow cytometry relative to control; type: functional; set-up: concentration or dose not given beside the values
Summary of the method: (§3)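 K562 cells treated for 72 h, stained with Annexin V-FITC/propidium iodide and analysed by flow cytometry. Apoptotic, necrotic and live fractions scored as percent of gated cells; specific apoptosis and specific necrosis calculated from these counts.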

K562 [19] = experiment: Induction of necrosis in human K562 cells incubated for 72 hrs by annexin V FITC and propidium iodide staining based flow cytometry relative to control; type: functional; set-up: concentration or dose not given beside the values; summary of the method: as §3
K562 [20] = experiment: Induction of apoptosis in human K562 cells assessed as Bcl2 level incubated for 72 hrs by Western blot analysis (reference value: 100%); type: functional
Summary of the method: (§4)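 K562 cells treated for 72 h; Bcl-2, BAX, caspase 3 precursor (32 kDa), caspase 3 active subunit (18 kDa) and PARP (112 and 85 kDa) measured by Western blot and expressed as % of untreated control.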

K562 [21] = experiment: Induction of apoptosis in human K562 cells assessed as Bax level incubated for 72 hrs by Western blot analysis (reference value: 100%); type: functional; summary of the method: as §4
K562 [22] = experiment: Induction of apoptosis in human K562 cells assessed as 32 kDa Caspase 3 precursor level incubated for 72 hrs by Western blot analysis (reference value: 100%); type: functional; summary of the method: as §4
K562 [23] = experiment: Induction of apoptosis in human K562 cells assessed as 18 kDa Caspase 3 active subunit level incubated for 72 hrs by Western blot analysis (reference value: 100%); type: functional; summary of the method: as §4
K562 [24] = experiment: Induction of apoptosis in human K562 cells assessed as 112 kDa PARP level incubated for 72 hrs by Western blot analysis (reference value: 100%); type: functional; summary of the method: as §4
K562 [25] = experiment: Induction of apoptosis in human K562 cells assessed as 85 kDa PARP level incubated for 72 hrs by Western blot analysis (reference value: 100%); type: functional; summary of the method: as §4
K562 [26] = experiment: Induction of apoptosis in human K562 cells assessed as reduction in cell membrane integrity at cytotoxic IC50 incubated for 72 hrs by acridine orange and ethidium bromide double staining based fluorescence microscopy; type: functional
K562 [27] = experiment: Genotoxicity in human K562 cells assessed as increase in DNA damage at cytotoxic IC50 incubated for 72 hrs by comet assay; type: toxicity, cell-based; details: k562, 72 h
Summary of the method: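 Modified alkaline comet assay: cells set in agarose on slides, electrophoresed horizontally, stained with ethidium bromide and imaged by fluorescence microscopy. 50 comets scored per sample; mean tail moment used as the DNA-damage measure.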

K562 [28] = experiment: Induction of necrosis in human K562 cells incubated for 24 hrs by annexin V FITC and propidium iodide staining based flow cytometry relative to control; type: functional; set-up: concentration or dose not given beside the values
K562 [29] = experiment: Cell cycle arrest in human K562 cells assessed as accumulation in G2/M phase incubated for 24 hrs by propidium iodide staining based flow cytometry (reference value: 14.29%); type: functional; summary of the method: as §2
K562 [30] = experiment: Cell cycle arrest in human K562 cells assessed as accumulation in S phase incubated for 24 hrs by propidium iodide staining based flow cytometry (reference value: 48.38%); type: functional; summary of the method: as §2
K562 [31] = experiment: Cell cycle arrest in human K562 cells assessed as accumulation in G0/G1 phase incubated for 24 hrs by propidium iodide staining based flow cytometry (reference value: 36.28%); type: functional; summary of the method: as §2
K562 [32] = experiment: Cell cycle arrest in human K562 cells assessed as accumulation in sub-G1 phase incubated for 24 hrs by propidium iodide staining based flow cytometry (reference value: 1.05%); type: functional; summary of the method: as §2
K562 [33] = experiment: Cell cycle arrest in human K562 cells assessed as decrease in cell accumulation at G2/M phase incubated for 72 hrs by propidium iodide staining based flow cytometry relative to tiazofurin; type: functional; summary of the method: as §2

`NC(=O)c1csc([C@@H]2O[C@H](CO)[C@H](N)[C@H]2O)n1` was tested, and the Activity (K562 [1]) was 6.35%, the IC50 (K562 [2]) was 35 nM and the IC50 (HL-60) was 9390 nM. It also gave an IC50 (Jurkat [3]) of 3.6 nM, an IC50 (Raji) of 3850 nM and an IC50 (HT-29 [4]) of 5 nM. For the same molecule, the IC50 (HeLa [5]) was 12 nM, the IC50 (MRC5) was > 100000 nM and the “Ratio IC50” value (K562 [6]) was 11 - 318. The “Ratio IC50” value (Jurkat [7]) was 11 - 318, the “Ratio IC50” value (HT-29 [8]) was 11 - 318 and the “Ratio IC50” value (HeLa [9]) was 11 - 318. The “Ratio IC50” value (K562 [10]) was 5 - 30, the “Ratio IC50” value (Jurkat [11]) was 5 - 30 and the “Ratio IC50” value (HT-29 [12]) was 5 - 30. For the same molecule, the “Ratio IC50” value (HeLa [13]) was 5 - 30, the Activity (K562 [14]) was 13.77% and the Activity (K562 [15]) was 32.99%. The Activity (K562 [16]) was 40.45%, the Activity (K562 [17]) was 12.78% and the Activity (K562 [18]) was 34.37%. The Activity (K562 [19]) was 20.43%, the Activity (K562 [20]) was 164.9% and the Activity (K562 [21]) was 240.62%. It also gave an Activity (K562 [22]) of 1465.64%, an Activity (K562 [23]) of 172.46% and an Activity (K562 [24]) of 84.76%. The Activity (K562 [25]) was 104.95%, the Activity (K562 [26]) was “Active” and the Activity (K562 [27]) was “Toxic”. It also gave an Activity (K562 [28]) of -0.99%, an Activity (K562 [29]) of 4.72% and an Activity (K562 [30]) of 35.75%. For the same molecule, the Activity (K562 [31]) was 55.65%, the Activity (K562 [32]) was 3.87% and the “fold change (FC)” value (K562 [33]) was 2 - 2.4.
